Laboratory results reported in ChEMBL document CHEMBL4177759 (J Med Chem, 2018).
Blank lines part the entries; values can stand above or below the molecule they belong to.

Key:
[1] = Solubility of the compound in 0.01 M PBS after 24 hrs by shake flask method; type: physicochemical; details: buffer
[2] = Prodrug conversion in mouse jejunum homogenate assessed as mebendazole formation by measuring remaining parent drug at 10 uM measured at 60 mins by LC-MS/MS method; type: ADME, tissue-based; details: in vitro, 1 h
Outline: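 Washed mouse jejunum diluted 10-fold in 0.1 M potassium phosphate buffer, probe-sonicated; homogenate spiked with 10 µM prodrug; triplicate aliquots at 0 and 60 min quenched with ice-cold acetonitrile plus losartan; prodrug remaining by LC-MS/MS peak-area ratio to internal standard.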

[3] = Chemical stability of the compound in 0.01 M PBS at 10 uM after 60 mins by LC-MS/MS method; type: physicochemical; details: buffer, 1 h
Outline: (§1)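 Prodrug from 10 mM DMSO stock spiked to 10 µM final in preheated PBS at 37 °C; aliquots taken over 60 min, quenched with cold acetonitrile containing losartan internal standard, diluted with water, and intact prodrug measured by LC-MS/MS.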

[4] = Prodrug conversion in CD1 mouse plasma assessed as mebendazole formation at 30 mg/kg mebendazole equivalent administered single dose via oral gavage measured at 60 mins by LC-MS/MS method; type: ADME, organism-based; details: in vivo, 1 h
[5] = Prodrug conversion in mouse liver microsomes assessed as mebendazole formation by measuring remaining parent drug at 10 uM measured at 60 mins by LC-MS/MS method; type: ADME, microsome; details: 1 h
Outline: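 Mouse liver microsomes (0.5 mg/mL) with 10 µM prodrug in 100 mM potassium phosphate, pH 7.4, reaction started by adding microsomes; triplicate samples at 0 and 60 min quenched with ice-cold acetonitrile containing losartan; prodrug disappearance by LC-MS/MS.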

[6] = Prodrug conversion in naive mouse plasma assessed as mebendazole formation by measuring remaining parent drug at 10 uM measured at 60 mins by LC-MS/MS method; type: ADME, cell-free; details: 1 h
Outline: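 Prodrug spiked at 10 µM into 1 mL naive mouse plasma, incubated on orbital shaker at 37 °C; triplicate aliquots at 0 and 60 min quenched with ice-cold acetonitrile plus losartan internal standard; remaining prodrug by LC-MS/MS.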

[7] = mouse, in vivo, po, 30 mg/kg, 0.5 h
[8] = Tmax in Beagle dog at 0.3 mg/kg, iv by LC-MS/MS method; type: ADME, organism-based, Canis lupus familiaris; details: in vivo
Outline: (§2)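 Male beagle dogs (n=2) given single IV bolus of MBZ-C at 0.3 mg/kg in co-solvent vehicle (1% DMSO, 10% Cremophor EL). Jugular vein blood (~1 mL) by direct puncture at set times into sodium heparin tubes, kept on wet ice, spun 3,000 × g 5 min 4 °C, plasma stored -80 °C; MBZ quantified by LC-MS/MS.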

[9] = Oral bioavailability in Beagle dog at […] by LC-MS/MS method; type: ADME, organism-based, Canis lupus familiaris; details: in vivo
[10] = Tmax in CD1 mouse plasma at 30 mg/kg administered via oral gavage by LC-MS/MS method; type: ADME, organism-based
Outline: (§3)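 Male CD-1 mice dosed once by oral gavage, 30 mg/kg MBZ equivalent, formulated just before dosing in 5% ethanol, 5% polysorbate 80, 90% water; plasma and brain collected at set times after CO2 euthanasia; MBZ by LC-MS/MS; AUC0-t by log-linear trapezoidal rule; brain/plasma ratio as ratio of mean AUC0-t values.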

[11] = AUC (0 to t) in CD1 mouse at 1.5 mg/kg, iv by LC-MS/MS method; type: ADME, organism-based; details: in vivo
Outline: (§4)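 Male CD-1 mice (25–30 g) received single IV dose 1.5 mg/kg MBZ-C dissolved just before dosing in 1% DMSO, 10% Cremophor EL, 89% saline; sacrificed by CO2 at set times; plasma extracted with acetonitrile containing losartan internal standard and MBZ measured by LC-MS/MS against naive-matrix calibration (0.001-50 nmol/g).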

[12] = AUC (0 to t) in Beagle dog at […], po by LC-MS/MS method; type: ADME, organism-based, Canis lupus familiaris; details: in vivo
[13] = Half life in Beagle dog at 0.3 mg/kg, iv by LC-MS/MS method; type: ADME, organism-based, Canis lupus familiaris; details: in vivo; outline: as §2
[14] = Cmax in Beagle dog at […], po measured at 2 hrs by LC-MS/MS method; type: ADME, organism-based, Canis lupus familiaris; set-up: dose 2.5 mg/kg, route oral; details: in vivo
[15] = Volume of distribution in CD1 mouse at 1.5 mg/kg, iv by LC-MS/MS method; type: ADME, organism-based; details: in vivo; outline: as §4
[16] = Volume of distribution in Beagle dog at 0.3 mg/kg, iv by LC-MS/MS method; type: ADME, organism-based, Canis lupus familiaris; details: in vivo; outline: as §2
[17] = Half life in CD1 mouse at 1.5 mg/kg, iv by LC-MS/MS method; type: ADME, organism-based; details: in vivo; outline: as §4
[18] = Ratio of drug level in brain to plasma in CD1 mouse at 30 mg/kg administered via oral gavage by LC-MS/MS method; type: ADME, organism-based; details: brain and plasma, read-out: BPR; outline: as §3
[19] = Tmax in CD1 mouse brain at 30 mg/kg administered via oral gavage by LC-MS/MS method; type: ADME, organism-based; outline: as §3
[20] = AUC (0 to t) in CD1 mouse plasma at 30 mg/kg administered via oral gavage by LC-MS/MS method; type: ADME, organism-based; outline: as §3
[21] = AUC (0 to t) in CD1 mouse brain at 30 mg/kg administered via oral gavage by LC-MS/MS method; type: ADME, organism-based; details: in vivo; outline: as §3
[22] = Tmax in Beagle dog at […], po by LC-MS/MS method; type: ADME, organism-based, Canis lupus familiaris; details: in vivo
[23] = Cmax in Beagle dog at 0.3 mg/kg, iv at 5 mins by LC-MS/MS method; type: ADME, organism-based, Canis lupus familiaris; set-up: dose 0.3 mg/kg, route intravenous; details: in vivo; outline: as §2
[24] = Cmax in CD1 mouse brain at 30 mg/kg administered via oral gavage at 60 mins by LC-MS/MS method; type: ADME, organism-based; set-up: dose 30 mg/kg, route oral; details: in vivo, 1 h; outline: as §3
[25] = Clearance in CD1 mouse at 1.5 mg/kg, iv by LC-MS/MS method; type: ADME, organism-based; details: in vivo; outline: as §4
[26] = Cmax in CD1 mouse plasma at 30 mg/kg administered via oral gavage at 60 mins by LC-MS/MS method; type: ADME, organism-based; set-up: dose 30 mg/kg, route oral; outline: as §3
[27] = Tmax in CD1 mouse at 1.5 mg/kg, iv by LC-MS/MS method; type: ADME, organism-based; details: in vivo; outline: as §4
[28] = Cmax in CD1 mouse at 1.5 mg/kg, iv at 5 mins by LC-MS/MS method; type: ADME, organism-based; set-up: dose 1.5 mg/kg, route intravenous; details: in vivo; outline: as §4
[29] = Oral bioavailability in human at 1.7 ug; type: ADME, organism-based; details: in vivo
[30] = Oral bioavailability in human at 1.18 ug; type: ADME, organism-based; details: in vivo
[31] = Oral bioavailability in CD1 mouse plasma at 30 mg/kg administered via gavage by LC-MS/MS method; type: ADME, organism-based
[32] = Plasma concentration in CD1 mouse at 30 mg/kg administered single dose via oral gavage measured at 60 mins by LC-MS/MS method; type: ADME, organism-based
[33] = AUC (0 to t) in Beagle dog at 0.3 mg/kg, iv by LC-MS/MS method; type: ADME, organism-based, Canis lupus familiaris; details: in vivo; outline: as §2
[34] = Clearance in Beagle dog at 0.3 mg/kg, iv by LC-MS/MS method; type: ADME, organism-based, Canis lupus familiaris; details: in vivo; outline: as §2
[35] = Chemical stability of the compound in 0.01 M PBS assessed as parent compound remaining at 10 uM after 60 mins by LC-MS/MS method; type: physicochemical; details: read-out: Stability; outline: as §1

SMILES: COC(=O)Nc1nc2cc(C(=O)c3ccccc3)ccc2n1COC(=O)CNC(=O)[C@H](CC(C)C)NC(C)=O
solubility [1]: Soluble
Stability [2]: 18%
Stability [3]: Stable
Drug metabolism [4]: 8.72 nmol/mL
Stability [5]: 29%
Stability [6]: 0%

SMILES: COC(=O)Nc1nc2cc(C(=O)c3ccccc3)ccc2n1COP(=O)(O)OCOC(=O)OC(C)C
Stability [2]: 1%
Stability [3]: Stable
Drug metabolism [4]: 10.35 nmol/mL
Stability [5]: 14%
Cmax [7]: 12.2 µM
Stability [6]: 73%

SMILES: COC(=O)Nc1nc2ccc(C(=O)c3ccccc3)cc2[nH]1 [MEBENDAZOLE]
Tmax [8]: 4.98 min
bioavailability [9]: 11%
Stability [2]: 100%
Tmax [10]: 60 min
AUC(0-t) [11]: 2.7 µM·h
AUC(0-t) [12]: 0.8 µM·h
half-life [13]: 43.2 min
Cmax at 2 h [14]: 0.2 µM
Vd [15]: 1.4 L/kg
Vd [16]: 1.3 L/kg
half-life [17]: 43.8 min
Kp [18]: 1
Tmax [19]: 60 min
AUC(0-t) [20]: 12.9 µM·h
AUCt [21]: 13.1 nmol·h/g
Tmax [22]: 120 min
Cmax [23]: 2.2 µM
Cmax [24]: 5.1 nmol/g
clearance [25]: 27.4 mL/min/kg
Cmax [26]: 5.1 µM
Stability [5]: 100%
Tmax [27]: 4.98 min
Cmax [28]: 5.3 µM
bioavailability [29]: 17%
bioavailability [30]: 22%
bioavailability [31]: 24%
concentration at 1 h [32]: 2.86 µM
AUC(0-t) [33]: 0.9 µM·h
clearance [34]: 22.2 mL/min/kg
Stability [6]: 100%

SMILES: COC(=O)Nc1nc2cc(C(=O)c3ccccc3)ccc2n1COC(=O)OC[C@H]1OC(O)[C@H](O)[C@@H](O)[C@@H]1O (some centres not stated)
solubility [1]: Soluble
Stability [2]: 4%
Stability [3]: Stable
Stability [5]: 27%
Stability [6]: 18%

Continued, values first:

solubility [1]: Soluble
Stability [3]: Stable
SMILES: COC(=O)Nc1nc2cc(C(=O)c3ccccc3)ccc2n1COC(=O)OC(C)C

solubility [1]: Soluble
Stability [2]: 30%
Stability [3]: Stable
Stability [5]: 24%
Stability [6]: 78%
SMILES: COC(=O)Nc1nc2cc(C(=O)c3ccccc3)ccc2n1COC(=O)CCC(=O)O

solubility [1]: Soluble
Stability [2]: 35%
Stability [3]: Stable
Drug metabolism [4]: 8.53 nmol/mL
Stability [5]: 100%
Stability [6]: 62%
SMILES: COC(=O)Nc1nc2cc(C(=O)c3ccccc3)ccc2n1COP(=O)(O)O

solubility [1]: Soluble
remaining at 1 h, 10 µM [35]: 0%
SMILES: COC(=O)Nc1nc2cc(C(=O)c3ccccc3)ccc2n1COC(=O)CC[C@H](N)C(=O)O
